ChEMBL document CHEMBL1123030, “N-(Aminoalkyl)imide antineoplastic agents. Synthesis and biological activity” (J Med Chem, 1985)
Activity calls are given as the source filed them. The calls are words filed in the database; no cut-off is given here.

Tests used:
L1210 [1] = experiment: Compound was tested for cytotoxic activity against L1210 leukemia in vitro.; IA means Inactive; type: functional, cell-based; conditions: Mus musculus
P388 [2] = experiment: Inhibitory activity in vivo against P388 leukemia cells in mice at a dose of 100 mg/kg upon intraperitoneal administration; type: functional, Mus musculus
Procedure, shortened: (§1)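 Tumor source was ascites fluid implanted into BDF₁ mice. Tumor inoculation and drug dosing were both intraperitoneal, given once daily for 5 days (q1d × 5). Screening and data interpretation followed the general NCI protocol.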

Mus musculus [3] = experiment: Compound was evaluated for inhibitory activity in vivo against P388 leukemia cells in mice at a dose of 400 mg/kg upon intraperitoneal administration; type: functional; procedure, shortened: as §1
Mus musculus [4] = experiment: Compound was evaluated for inhibitory activity in vivo against P388 leukemia cells in mice at a dose of 200 mg/kg upon intraperitoneal administration; type: functional; procedure, shortened: as §1
Homo sapiens [5] = species: Homo sapiens; experiment: Compound was tested for cytotoxic activity against human colon adenocarcinoma in vitro; IA means inactive; type: functional
L1210 [6] = experiment: Cytotoxic activity against L1210 leukemia in vitro.; type: functional, Mus musculus
Homo sapiens [7] = species: Homo sapiens; experiment: Compound was tested for cytotoxic activity against human colon adenocarcinoma in vitro; IA means Inactive; type: functional
Mus musculus [8] = experiment: Compound was evaluated for inhibitory activity in vivo against P388 leukemia cells in mice at a dose of 120 mg/kg upon intraperitoneal administration; type: functional; procedure, shortened: as §1
Mus musculus [9] = experiment: Compound was evaluated for inhibitory activity in vivo against P388 leukemia cells in mice at a dose of 60 mg/kg upon intraperitoneal administration; type: functional; procedure, shortened: as §1
P388 [10] = experiment: Inhibitory activity in vivo against P388 leukemia cells in mice at a dose of 25 mg/kg upon intraperitoneal administration; type: functional, Mus musculus; procedure, shortened: as §1
P388 [11] = experiment: Inhibitory activity in vivo against P388 leukemia cells in mice at a dose of 50 mg/kg upon intraperitoneal administration; type: functional, Mus musculus; procedure, shortened: as §1
P388 [12] = experiment: Inhibitory activity in vivo against P388 leukemia cells in mice at a dose of 12.5 mg/kg upon intraperitoneal administration; type: functional, Mus musculus; procedure, shortened: as §1
[13] = Cytotoxic activity against human colon adenocarcinoma in vitro; type: functional
Mus musculus [14] = experiment: Compound was evaluated for inhibitory activity against B-16 melanoma in mice at a dose of 12.5 mg/kg upon intraperitoneal administration; type: functional
Mus musculus [15] = experiment: Compound was evaluated for inhibitory activity against B-16 melanoma in mice at a dose of 25 mg/kg upon intraperitoneal administration; type: functional
Mus musculus [16] = experiment: Compound was evaluated for inhibitory activity against B-16 melanoma in mice at a dose of 6.25 mg/kg upon intraperitoneal administration; type: functional
Mus musculus [17] = experiment: Compound was evaluated for inhibitory activity in vivo against P388 leukemia cells in mice at a dose of 15 mg/kg upon intraperitoneal administration; type: functional; procedure, shortened: as §1
Mus musculus [18] = experiment: Compound was evaluated for inhibitory activity in vivo against P388 leukemia cells in mice at a dose of 30 mg/kg upon intraperitoneal administration; type: functional; procedure, shortened: as §1
[19] = system: L1210 leukemia (Mus musculus); experiment: Compound was evaluated for inhibitory activity against L1210 leukemia in mice at a dose of 50 mg/kg upon intraperitoneal administration
Mus musculus [20] = experiment: Compound was evaluated for inhibitory activity in vivo against P388 leukemia cells in mice at a dose of 2 mg/kg upon intraperitoneal administration; type: functional; procedure, shortened: as §1
Mus musculus [21] = experiment: Compound was evaluated for inhibitory activity in vivo against P388 leukemia cells in mice at a dose of 16 mg/kg upon intraperitoneal administration; type: functional; procedure, shortened: as §1
Mus musculus [22] = experiment: Compound was evaluated for inhibitory activity in vivo against P388 leukemia cells in mice at a dose of 8 mg/kg upon intraperitoneal administration; type: functional; procedure, shortened: as §1
Mus musculus [23] = experiment: Compound was evaluated for inhibitory activity in vivo against P388 leukemia cells in mice at a dose of 4 mg/kg upon intraperitoneal administration; type: functional; procedure, shortened: as §1
Mus musculus [24] = experiment: Compound was evaluated for inhibitory activity in vivo against P388 leukemia cells in mice at a dose of 3.12 mg/kg upon intraperitoneal administration; type: functional; procedure, shortened: as §1
Mus musculus [25] = experiment: Compound was evaluated for inhibitory activity in vivo against P388 leukemia cells in mice at a dose of 3.00 mg/kg upon intraperitoneal administration; type: functional; procedure, shortened: as §1
Mus musculus [26] = experiment: Compound was evaluated for inhibitory activity in vivo against P388 leukemia cells in mice at a dose of 0.75 mg/kg upon intraperitoneal administration; type: functional; procedure, shortened: as §1
Mus musculus [27] = experiment: Compound was evaluated for inhibitory activity in vivo against P388 leukemia cells in mice at a dose of 1.56 mg/kg upon intraperitoneal administration; type: functional; procedure, shortened: as §1
Mus musculus [28] = experiment: Compound was evaluated for inhibitory activity in vivo against P388 leukemia cells in mice at a dose of 1.50 mg/kg upon intraperitoneal administration; type: functional; conditions: dose 1.5 mg/kg; procedure, shortened: as §1

Row | SMILES | T/C (P388 [2]) | Cytotoxic concentration (L1210 [6]) | T/C (P388 [10]) | T/C (P388 [11]) | T/C (P388 [12]) | Cytotoxic concentration [13] | also measured
1 | CN(C)CCN1C(=O)c2cccc3c(O)ccc(c23)C1=O.I | 107 |  |  |  |  |  | Cytotoxic concentration (L1210 [1]): inactive; T/C (Mus musculus [3]): 120; T/C (Mus musculus [4]): 112
2 | CN(C)CCN1C(=O)c2cccc3cc(O)cc(c23)C1=O | 115 | 1.64 µM |  |  |  |  | Cytotoxic concentration (Homo sapiens [5]): inactive; T/C (Mus musculus [4]): 142
3 | O=C1OCCN1CCN1C(=O)c2cc([N+](=O)[O-])cc3cc([N+](=O)[O-])cc(c23)C1=O |  | 2.02 µM |  |  |  |  | Cytotoxic concentration (Homo sapiens [7]): inactive; T/C (Mus musculus [8]): 119; T/C (Mus musculus [9]): 109
4 | Cl.O=C1c2cccc3cccc(c23)C(=O)N1CCNCCO |  | 2.05 µM | 102 | 120 |  |  | 
5 | Cl.O=C1c2cc([N+](=O)[O-])cc3cc([N+](=O)[O-])cc(c23)C(=O)N1CCN1CCCCC1 |  | 0.287 µM | 181 | 247 | 138 | 539 nM | T/C (Mus musculus [14]): 133; T/C (Mus musculus [15]): 156; T/C (Mus musculus [16]): 114
6 | CCN(CC)CCN1C(=O)c2cc([N+](=O)[O-])cc3cc([N+](=O)[O-])cc(c23)C1=O.Cl |  | 0.347 µM | 207 | 215 | 141 | 820 nM | 
7 | CN(C)CCN1C(=O)c2cccc3c(Cl)ccc(c23)C1=O | 120 | 1.01 µM | 105 | 121 |  |  | 
8 | CN(C)CCN1C(=O)c2cc(O)cc3cc(O)cc(c23)C1=O | 148 | 3.54 µM | 130 | 142 | 122 |  | Cytotoxic concentration (Homo sapiens [5]): inactive; T/C (Mus musculus [3]): 140; T/C (Mus musculus [4]): 149
9 | CN(C)CCCN1C(=O)c2cc([N+](=O)[O-])cc3cc([N+](=O)[O-])cc(c23)C1=O.Cl |  | 1.42 µM | 129 | 154 | 113 | 1180 nM | 
10 | Cl.O=C1c2cccc3cc([N+](=O)[O-])cc(c23)C(=O)N1CCN1CCCCC1 |  | 0.59 µM | 137 | 176 | 119 |  | 
11 | Cl.Nc1cc2c3c(cc(N)cc3c1)C(=O)N(CCN1CCCCC1)C2=O |  | 1.39 µM |  |  | 119 | 1270 nM | T/C (Mus musculus [17]): 136; T/C (Mus musculus [18]): 142; T/C (Mus musculus [9]): 191; T/C [19]: 145
12 | CN(C)CCN1C(=O)c2cccc3cc(N)cc(c23)C1=O [AMONAFIDE] |  |  |  |  |  |  | T/C (Mus musculus [20]): 135; T/C (Mus musculus [21]): 177; T/C (Mus musculus [22]): 144; T/C (Mus musculus [23]): 142
13 | CCN(CC)CCN1C(=O)c2cccc3cc([N+](=O)[O-])cc(c23)C1=O.Cl |  | 1.37 µM | 149 |  | 120 |  | 
14 | CN(C)CCN1C(=O)c2cc([N+](=O)[O-])cc3cc([N+](=O)[O-])cc(c23)C1=O.Cl |  | 0.0361 µM |  |  |  | 41.3 nM | T/C (Mus musculus [24]): 167; T/C (Mus musculus [25]): 169; T/C (Mus musculus [26]): 159; T/C (Mus musculus [27]): 155; T/C (Mus musculus [28]): 167
15 | Cl.O=C1c2cc([N+](=O)[O-])cc3cc([N+](=O)[O-])cc(c23)C(=O)N1CCN1CCOCC1 |  | 1.13 µM | 131 | 147 | 112 | 722 nM | 
16 | CN(C)CCN1C(=O)c2cccc3cccc(c23)C1=O | 166 | 2.05 µM | 116 | 130 |  |  | 
